In the library only some 1.9% were active in any assay of this set; here they are far more common.
MBD2 DNA inh: inhibitors of MBD2 binding to methylated DNA, primary screen, biochemical, TR-FRET, DNA-binding domain, human; Methyl-CpG-binding domain protein 2 (Homo sapiens), Q9UBB5; MBD2 binding to methylated oligonucleotide; inhibition, % at 4.4 µM; 370,000 tested, 0.31% active; AID 686964, 2013; in the data active = inhibition above about 13%
Rin1-Abl PPI inh: inhibitors of Rin1-Abl protein binding, primary screen, biochemical, TR-FRET | Tyrosine-protein kinase ABL1 (Homo sapiens) + Ras and Rab interactor 1 (Homo sapiens), … | inhibition, % at 7.35 µM | 360,000 tested, 0.4% active | AID 588664, 2011; in the data active = inhibition above about 5%, passing the limit was not always enough
TDP2 absorb: human TDP2 enzyme inhibitors, primary screen, biochemical, epi absorbance, recombinant enzyme. T5PNP hydrolysis, p-nitrophenol absorbance 415 nm. inhibition, % at 12.8 µM. 370,000 tested, 0.34% active;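 active = inhibition above the mean of all tested compounds plus 3 SD, set per campaign, cut at about 25% in these data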;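 also: 0% = DMSO with enzyme and 100% = buffer with substrate but no TDP2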
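Incubation: 2 h at 37 °C; Test system: recombinant human TDP2; Quantity: enzyme 120 nM; Read-out basis: percent inhibition; Medium: 50 mM Tris-HCl pH 7.5 with Mg2+, KCl, DTT, BSA; Repeats: single replicate; Compound: 12.8 µM single point, 1% DMSO; Signal: epi absorbance; Reagent: 5 mM T5PNP chromogenic substrate; Benchmarks: no-enzyme high, DMSO-plus-enzyme low.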
UHRF1 binding: UHRF1 methylated DNA binding inhibitors, primary screen, counter-screen for MBD2 inhibitor project, biochemical, TR-FRET, human UHRF1, single concentration | UHRF1 binding to methylated oligo | inhibition, % at 4.4 µM | E3 ubiquitin-protein ligase UHRF1 (Homo sapiens), Q96T88 | 370,000 tested, 0.75% active; in the data active = inhibition above about 21%;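 also: UHRF1 SRA domain binding a hemimethylated CpG hairpin DNA probe; 0% = median of test compound wells and 100% = reference inhibitor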
LEDGF integ inh: blockers of LEDGF/p75-dependent integrase strand transfer – biochemical, TR-FRET, high throughput, primary screen. HIV-1 integrase (with human LEDGF/p75). TR-FRET IN-LEDGF/p75 DNA integration, Eu/Cy5. inhibition, % at 3.7 µM. 370,000 tested, 0.64% active. AID 743269, 2014;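 active = inhibition above the screen-wide mean plus 3 SD, cut at about 13% in these data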;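 also: signal is the Cy5 over europium emission ratio at 671 and 618 nm; 0% = plate median of compound wells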
Numbers without * were called inactive; nt = no result given.

SMILES | MBD2 DNA inh | Rin1-Abl PPI inh | TDP2 absorb | UHRF1 binding | LEDGF integ inh
Cc1cc(=O)n2c3c(c4c(cc13)c(CN(C)C)cc(=O)n4C)OC2 | 8.8 | -2.5 | 86.0* | 16.5 | 2.3
O=c1[nH]c(-c2ccccn2)cc2ccccc12 | -0.1 | -3.8 | 6.6 | -17.9 | -0.6
C[C@H]1CCCN1c1ccc2c(c1)OCCCN(C1CC1)S2(=O)=O | -1.2 | nt | -2.0 | 5.8 | 1.5
COc1ccc(OC(=O)c2c(C)nn(-c3ccccc3)c2C)cc1 | 1.1 | -0.6 | 6.5 | 0.9 | -0.7
COc1ccc(-c2nc3c4ccccc4ccn3c2Cc2cccc(Cl)c2)cc1OC | 5.5 | 3.9 | 0.2 | 23.4* | -2.6
COc1cc(NC(=O)c2ccc3c(c2)OCO3)ccc1NC(=O)C(C)C | 2.2 | 0.4 | 1.1 | 66.4* | -2.0
N#CCN(C(=O)COC(=O)CCCNC(=O)c1ccc(Cl)cc1)c1ccccc1 | 0.1 | 3.8 | 7.1 | 50.1* | 0.5
FC(F)(F)c1cc(Cl)c2nc(-c3ccco3)c(Cc3ccccc3C(F)(F)F)n2c1 | 5.3 | nt | 6.5 | 21.1* | 8.0
O=C(NC(=S)Nc1ccccc1Cl)c1cncc(C#Cc2ccccc2)c1 | -2.0 | -0.6 | 5.8 | 1.2 | -0.3
Cc1ccc(C(=O)NCCN2C(=O)C3C4C=CC(C4)C3C2=O)cc1 (configuration not stated) | -0.5 | nt | 1.0 | -2.1 | 7.0
CCOC(=O)c1c(-c2ccccc2)c2cc(OC)ccc2n1CCCN(C)C | -1.2 | 0.0 | -11.5 | 26.0* | -2.8
C[C@@H]1COc2cc(N3CCCC3)ccc2S(=O)(=O)N1 | 6.1 | nt | -4.2 | 21.3* | -2.5
Cc1cccc(N2NC(=O)/C(=C/c3ccc(-c4ccc(Cl)c(C(=O)O)c4)o3)C2=O)c1 | 6.0 | 1.4 | -9.4 | 31.4* | 5.3
Cc1ccc(C(=O)O)cc1-c1ccc(C=C2C(=O)c3ccccc3C2=O)o1 | 3.7 | 2.2 | -3.7 | 15.4 | 4.6
COC(=O)c1ccc2nc(-c3ccc(F)cc3)c(Cc3ccccc3)n2c1 | 2.4 | 3.9 | -0.7 | 22.8* | 7.3
OC(c1ccccc1)(c1ccccc1)C1CCN(CCCNc2ccccc2Br)CC1 | -4.3 | nt | -18.1 | 0.5 | 2.3
Fc1ccc(Nc2nc(-c3ccncc3)cs2)cc1 | 4.8 | 0.4 | 0.4 | 28.1* | 11.7
O=C(Nc1ccc(C(=O)O)cc1)/C(=C\c1ccco1)NC(=O)c1ccc(Br)o1 | 2.9 | 1.1 | 20.4 | 9.7 | 10.4
COC(=O)c1ccc(S(=O)(=O)N(Cc2ccccc2)Cc2ccccc2)n1C | -5.2 | 3.2 | 12.5 | 61.5* | -1.2
COc1ccc(Cn2c(SCC(=O)NCc3ccco3)nc3ccsc3c2=O)cc1 | -4.1 | -1.4 | -8.7 | 5.5 | 20.5*
CC(C)CN1CCN(Cc2cn(C)c3ccccc23)CC1CCO (configuration not stated) | 0.4 | -3.1 | -13.3 | 25.7* | -0.7
COC(=O)CC1=NN(c2nc3ccccc3s2)C(=O)/C1=C/N(C)C | -2.5 | 0.1 | -9.7 | 78.6* | 4.6
COc1ccc(CCNC(=O)C(NC(=O)OCc2ccccc2)C(C)C)cc1OC (configuration not stated) | 0.8 | -2.6 | -6.3 | 0.8 | -2.8
Cc1cc(C)c2nc3sc(C(=O)N4CCOCC4)c(N)c3cc2c1 | -5.7 | -10.0 | 11.9 | 36.6* | -1.3
COc1cccc(-n2cc(CNC(=O)C3CCC(=O)N(C4CC4)C3)cn2)c1 (configuration not stated) | 9.4 | 3.4 | 2.8 | 21.4* | 4.4
SMILES | MBD2 DNA inh | Rin1-Abl PPI inh | TDP2 absorb | UHRF1 binding | LEDGF integ inh
CCn1c(SCC(=O)NN=Cc2cc(OC)ccc2OC)nnc1-c1ccc(OC)cc1 | 1.3 | nt | 0.7 | -3.5 | 5.2
CCc1ccc(NC(=O)c2cnc3scc(C)n3c2=O)cc1 | 0.8 | 1.0 | 4.6 | 46.0* | 0.4
CCOC(=O)CC1COc2ccccc2N1C(=O)c1cccc([N+](=O)[O-])c1 (configuration not stated) | 2.7 | 2.2 | 2.4 | 40.0* | -3.1
Nn1c(SCC(=O)Nc2ccccc2-c2ccccc2)nnc1-c1cc(-c2ccc(Cl)cc2)n[nH]1 | 2.7 | nt | -9.7 | -1.2 | -2.4
N=C1/C(=C/c2ccc(-c3cccc(C(=O)O)c3)o2)C(=O)N=C2SC=C(c3ccccc3)N12 | 7.2 | 4.5 | 4.1 | 5.3 | 23.6*
C=CCN1C(=O)[C@H](CC(=O)NCCCOCCCC)[C@@]2(C(=O)OCC)CCCC=C12 | -5.8 | nt | -15.2 | -2.6 | 6.6
N=C1/C(=C/c2ccc(OCc3ccccc3F)cc2)C(=O)N=C2SC(CC(=O)N3CCOCC3)=NN12 | 12.8 | 3.9 | -4.2 | 23.2* | -0.4
COc1cccc(C(=O)N[C@H](C(=O)N2CCC[C@H]2C(=O)NCc2ccccc2)c2ccccc2)c1 | 3.2 | nt | 2.4 | -3.0 | -0.5
Cc1ccc(F)cc1NC(=O)COC(=O)c1ccc2ncsc2c1 | -0.9 | -0.1 | -10.1 | 0.4 | 2.8
CCCCCCn1c(=O)n2n(c1=O)[C@@H]1CN(S(=O)(=O)c3ccc(C)cc3)C[C@]1(O)[C@@H](OC(=O)NCC1CCCCC1)C2 | 4.0 | -0.6 | -9.2 | 23.3* | -0.1
O=C(NCc1ccccc1)C(=O)NCC(c1ccco1)N1CCN(c2ccccc2F)CC1 (configuration not stated) | 7.4 | 4.7* | 13.0 | 16.9 | 3.8
CCCCNC(=O)C[C@H]1C[C@@]2(C(=O)OC)C(=C[C@H](COCc3ccccc3)O[C@@H]2C)N(CCc2ccc(OC)c(OC)c2)C1=O | 1.8 | nt | 1.6 | -2.2 | 0.5
COc1cc(C2C(C#N)=C(N)OC3=C2C(=O)CC(C)(C)C3)cc2c1OCO2 (configuration not stated) | 1.3 | -3.4 | -0.8 | 29.7* | 9.8
COc1cc(NC(=O)C2CCCN(S(=O)(=O)c3ccc(Cl)s3)C2)cc(OC)c1 (configuration not stated) | 4.4 | nt | 7.1 | 0.1 | -2.5
CN1C2=N[C@H](c3ccccc3)CC(=O)N2/C(=C\c2ccccc2)C1Cc1ccccc1 (some centres not stated) | 1.7 | nt | 3.0 | -3.7 | -0.2
COc1cc(C(O)C(=O)O)ccc1O (configuration not stated) | -2.1 | 3.3 | -10.5 | 43.2* | 1.8
O=C1C(=C(O)c2ccccc2)C(=O)c2ccccc21 | -4.3 | 12.5* | 9.4 | -5.5 | -2.1
O=C(NCc1ccco1)O[C@H]1CC[C@@]23CCCN2C(=O)CCC[C@H]3C1 | 0.9 | nt | 4.2 | 1.0 | -1.8
CN=c1sc2c(n1C)C(=O)c1ccccc1C2=O | -10.1 | -3.9 | 34.6* | 0.9 | 13.1

High-throughput results: PubChem, The Scripps Research Institute Molecular Screening Center
